For 16 compounds, Activity, IC50 and ΔTm results are on record in ChEMBL document CHEMBL4373727, “Thienopyrimidinone Derivatives That Inhibit Bacterial tRNA (Guanine37-N1)-Methyltransferase (TrmD) by Restructuring the Active Site with a Tyrosine-Flipping Mechanism” (J Med Chem, 2019).

One series relates to Erythrocyte. Nature of the series: Hemolytic activity in human RBC at 100 uM measured after 1 hr. The series is classed as ADME, cell-based. Summed up: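 Fresh human RBCs were PBS-washed and resuspended to OD600 24, then mixed 1:1 by volume with compound serially diluted in PBS. Incubated 1 h at 37 °C without shaking and centrifuged at 1000g for 15 min. Triton X-100 served as positive control. Run in triplicate.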

The test system of series [1] is Mycolicibacterium smegmatis. Nature of the series: Antibacterial activity against Mycolicibacterium smegmatis MC2 155 at 100 uM incubated for 24 hrs. The series is classed as functional, organism-based. The gist of the method:
(§1)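 Single-concentration growth screen: 100 μM test compound with log-phase bacteria at about 5×10^5 cells/mL. Incubation 24 h at 37 °C. Growth read by OD600 and given as percent of untreated control. MRSA was grown in cation-adjusted Mueller–Hinton broth. M. smegmatis was grown in complete Middlebrook 7H9. Ampicillin and kanamycin served as positive controls.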

The subject of a further series is Streptococcus pneumoniae. Nature of the series: Antibacterial activity against Streptococcus pneumoniae ATCC 49619 at 100 uM incubated for 24 hrs. The series is classed as functional, organism-based. Summed up: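 Single 100 μM screen in MH medium with 3% defibrinated sheep blood at 37 °C under 5% CO2, ~5×10^5 cells/mL, 24 h.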
Another series concerns Enterococcus faecalis. Nature of the series: Antibacterial activity against Enterococcus faecalis ATCC 51299 at 100 uM incubated for 24 hrs. The format is functional, organism-based. Summed up:
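Single-concentration screen in brain heart infusion broth. Log-phase cells at ~5×10^5 cells/mL were grown with 100 μM compound for 24 h at 37 °C. Growth was read as OD600 and expressed as a percentage of untreated wells. DMSO and blank controls were included.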

In another series the test system is Staphylococcus aureus. Nature of the series: Antibacterial activity against methicillin-resistant Staphylococcus aureus ATCC 43300 at 100 uM incubated for 24 hrs. The series is classed as functional, organism-based. Summed up:
as §1

The subject of series [2] is Mycobacterium tuberculosis. Nature of the series: Antibacterial activity against Mycobacterium tuberculosis ATCC 27294 at 100 uM incubated for 7 days. The format is functional, organism-based.
The target in series [3] is T1, tRNA (guanine-N(1)-)-methyltransferase (Pseudomonas aeruginosa (strain ATCC 15692 / DSM 22644 / CIP 104116 / JCM14847 / LMG 12228 / 1C / PRS 101 / PAO1), UniProt Q9HXQ1).
T1 sequence (Q9HXQ1 whole entry): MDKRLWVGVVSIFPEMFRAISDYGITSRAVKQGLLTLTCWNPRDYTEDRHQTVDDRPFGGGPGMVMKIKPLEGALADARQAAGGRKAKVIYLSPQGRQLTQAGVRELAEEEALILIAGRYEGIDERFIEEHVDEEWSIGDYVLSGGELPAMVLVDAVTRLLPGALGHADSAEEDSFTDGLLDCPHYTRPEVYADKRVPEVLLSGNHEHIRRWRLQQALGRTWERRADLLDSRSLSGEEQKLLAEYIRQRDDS
Nature of the series: Inhibition of Pseudomonas aeruginosa tRNA (guanine(37)-N1)-methyltransferase (Leu5 to Asp25 residues) expressed in Escherichia coli BL21 (DE3) Rosetta T1R cells assessed as reduction in S-adenosyl-L-homocysteine production preincubated for 15 mins followed by 1.5 uM of tRNALeu(CAG) substrate and SAM addition and measured after 45 mins by MTase-Glo assay. Summed up: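 MTase-Glo luminescence assay. 8 nM TrmD preincubated 15 min at ambient temperature with serially diluted inhibitor (0–500 μM) in 50 mM Tris-HCl pH 8.0, 80 mM NaCl, 1 mM MgCl2, 0.5 mM DTT, 0.01% Triton X-100. Reaction with 2 μM SAM and tRNALeu(CAG), 45 min at 37 °C. Detection 30 min in the dark, SAH read against a standard curve. IC50 by nonlinear regression. Two independent experiments in duplicate.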

The target of series [4] is T2, tRNA (guanine-N(1)-)-methyltransferase (Pseudomonas aeruginosa (strain ATCC 15692 / DSM 22644 / CIP 104116 / JCM14847 / LMG 12228 / 1C / PRS 101 / PAO1)) (UniProt Q9HXQ1).
T2 sequence (whole entry): T1 sequence (Q9HXQ1 whole entry)
Nature of the series: Binding affinity to Pseudomonas aeruginosa tRNA (guanine(37)-N1)-methyltransferase (Leu5 to Asp25 residues) expressed in Escherichia coli BL21 (DE3) Rosetta T1R cells assessed as thermal stabilization of protein by measuring change in melting temperature at 0.1 mM by SYPRO orange based thermal shift assay. Summed up:
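Thermal shift: 4 μM TrmD with 5× SYPRO Orange and ligand in 50 mM Tris-HCl pH 8, 150 mM NaCl, 1 mM MgCl2, 1 mM DTT, 0.05% Tween-20. Buffer-only control. Heated from 25 to 95 °C in a real-time PCR instrument, and Tm taken as the unfolding midpoint. Ligand levels: SAH 2 mM, inhibitors 0.1 mM.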

Active and inactive are the calls of the source. Unless noted, the calls are words filed in the database; no cut-off is given here.

One may read the IC50 as the concentration that inhibits the measured activity by half. For the compound `O=C(NCc1ccc(CNC2CCCCC2)cc1)c1csc2nc[nH]c(=O)c12`, the Activity result with Erythrocyte is reported as “Non-Toxic”. The outcome (in series [1]; in the series on Streptococcus pneumoniae; in the series with Enterococcus faecalis; in the series on Staphylococcus aureus; in series [2]) was inactive. In series [3], the IC50 amounted to 790 nM.

In the case of `O=C(NCc1ccc(CNCc2ccccc2)cc1)c1csc2nc[nH]c(=O)c12`, the Activity result in the series on Erythrocyte is “Non-Toxic”. Also, the outcome (in series [1]; in the series on Streptococcus pneumoniae; in the series on Enterococcus faecalis; in the series with Staphylococcus aureus; in series [2]) was inactive. Besides, in series [3], the concentration for half-maximal inhibition (IC50) is 130 nM.

As to `CCN(CC)Cc1ccc(CNC(=O)c2csc3nc[nH]c(=O)c23)cc1`, in the series with Erythrocyte, the Activity entry is “Non-Toxic”. Also, the result (in series [1]; with Streptococcus pneumoniae; with Enterococcus faecalis; in the series on Staphylococcus aureus; in series [2]) was inactive. Moreover, the half-maximal inhibitory concentration (IC50) in series [3] stood at 730 nM.

As usually defined, the ΔTm is the change in melting temperature against a reference sample. In the case of `CCCCCCCCNCc1ccc(CNC(=O)c2csc3ncnc(OCc4ccc(N=[N+]=[N-])cc4)c23)cc1`, in series [3], the concentration for half-maximal inhibition (IC50) is 1800 nM. For the same compound, in series [4], the ΔTm fell in the range of 1 to 2 °C.

As for `CCOCCOCCNCc1ccc(CNC(=O)c2csc3nc[nH]c(=O)c23)cc1`, the result (in series [1]; in the series with Streptococcus pneumoniae; with Enterococcus faecalis; with Staphylococcus aureus; in series [2]) was inactive. The IC50 in series [3] is 210 nM.

For the compound `O=C(NCc1ccc(CNC23CC4CC(CC(C4)C2)C3)cc1)c1csc2nc[nH]c(=O)c12`, the Activity result with Erythrocyte was “Non-Toxic”. Besides, the outcome (in series [1]; in the series on Streptococcus pneumoniae; with Enterococcus faecalis; with Staphylococcus aureus; in series [2]) was inactive. In addition, the IC50 in series [3] amounted to 720 nM.

For the compound `O=C(NCc1ccc(CN2CCCCC2)cc1)c1csc2nc[nH]c(=O)c12`, the Activity entry in the series on Erythrocyte is recorded as “Non-Toxic”. The outcome (in series [1]; with Streptococcus pneumoniae; with Enterococcus faecalis; in the series with Staphylococcus aureus; in series [2]) was inactive. Also, in series [3], the IC50 is 1100 nM.

`CCN(Cc1ccccc1)Cc1ccc(CNC(=O)c2csc3nc[nH]c(=O)c23)cc1`: in the series on Erythrocyte, the Activity result is “Non-Toxic”. Further, the result (in series [1]; in the series with Streptococcus pneumoniae; with Enterococcus faecalis; with Staphylococcus aureus; in series [2]) was inactive. In addition, the IC50 in series [3] worked out at 2200 nM.

Turning to `CCCCCCCCN(CC)Cc1ccc(CNC(=O)c2csc3nc[nH]c(=O)c23)cc1`, the result (in series [1]; with Streptococcus pneumoniae; in the series on Enterococcus faecalis; in the series on Staphylococcus aureus; in series [2]) was inactive. In series [3], the IC50 turned out to be 370 nM.

On to `CCCCCCCCN(Cc1ccccc1)Cc1ccc(CNC(=O)c2csc3nc[nH]c(=O)c23)cc1`, for which, in the series on Erythrocyte, the Activity result is “Non-Toxic”. Besides, the result (in series [1]; in the series on Streptococcus pneumoniae; with Enterococcus faecalis; in the series on Staphylococcus aureus; in series [2]) was inactive. The half-maximal inhibitory concentration (IC50) in series [3] came out at 12000 nM.

Turning to `CCCCNCc1ccc(CNC(=O)c2csc3nc[nH]c(=O)c23)cc1`, the Activity entry in the series with Erythrocyte was “Non-Toxic”. The result (in series [1]; with Streptococcus pneumoniae; with Enterococcus faecalis; in the series with Staphylococcus aureus; in series [2]) was inactive. For the same compound, in series [3], the IC50 worked out at 150 nM.

As to `O=C(NCc1ccc(CNCCOCCO)cc1)c1csc2nc[nH]c(=O)c12`, the Activity entry in the series with Erythrocyte is recorded as “Non-Toxic”. Besides, the result (in series [1]; in the series with Streptococcus pneumoniae; in the series with Enterococcus faecalis; in the series with Staphylococcus aureus; in series [2]) was inactive. Also, the IC50 in series [3] turned out to be 110 nM.

For `CCCCCNCc1ccc(CNC(=O)c2csc3nc[nH]c(=O)c23)cc1`, in the series with Erythrocyte, the Activity entry was “Non-Toxic”. Moreover, the result (in series [1]; in the series with Streptococcus pneumoniae; in the series with Enterococcus faecalis; with Staphylococcus aureus; in series [2]) was inactive. Further, in series [3], the IC50 came out at 85 nM.

Take `CCN(Cc1ccc(CNC(=O)c2csc3nc[nH]c(=O)c23)cc1)C1CCCCC1`: the Activity result in the series on Erythrocyte is “Non-Toxic”. In addition, the outcome (in series [1]; with Streptococcus pneumoniae; with Enterococcus faecalis; in the series with Staphylococcus aureus; in series [2]) was inactive. Besides, the half-inhibitory concentration (IC50) in series [3] stood at 490 nM.

`CCCCCCN(Cc1ccccc1)Cc1ccc(CNC(=O)c2csc3nc[nH]c(=O)c23)cc1`: the result (in series [1]; in the series with Streptococcus pneumoniae; in the series with Enterococcus faecalis; in the series with Staphylococcus aureus; in series [2]) was inactive. Moreover, in series [3], the IC50 worked out at 2200 nM.

Take `O=C(NCc1ccc(CN2CCOCC2)cc1)c1csc2nc[nH]c(=O)c12`: the Activity entry with Erythrocyte is given as “Non-Toxic”. The outcome (in series [1]; with Streptococcus pneumoniae; in the series with Enterococcus faecalis; with Staphylococcus aureus; in series [2]) was inactive. Also, the IC50 in series [3] worked out at 3000 nM.
